Our source for the inhibition and Activity values is ChEMBL document CHEMBL5126600, “Discovery of the First-in-Class G9a/GLP Covalent Inhibitors” (J Med Chem, 2022).

Calls of active or inactive are those of the source. The calls are words filed in the database; no cut-off is given here. A value given as a limit tells only on which side of the number the result lay.

Experiment [1] has as its target T1, Histone-lysine N-methyltransferase EHMT2 (Homo sapiens) (UniProt Q96KQ7).
T1 sequence (whole entry): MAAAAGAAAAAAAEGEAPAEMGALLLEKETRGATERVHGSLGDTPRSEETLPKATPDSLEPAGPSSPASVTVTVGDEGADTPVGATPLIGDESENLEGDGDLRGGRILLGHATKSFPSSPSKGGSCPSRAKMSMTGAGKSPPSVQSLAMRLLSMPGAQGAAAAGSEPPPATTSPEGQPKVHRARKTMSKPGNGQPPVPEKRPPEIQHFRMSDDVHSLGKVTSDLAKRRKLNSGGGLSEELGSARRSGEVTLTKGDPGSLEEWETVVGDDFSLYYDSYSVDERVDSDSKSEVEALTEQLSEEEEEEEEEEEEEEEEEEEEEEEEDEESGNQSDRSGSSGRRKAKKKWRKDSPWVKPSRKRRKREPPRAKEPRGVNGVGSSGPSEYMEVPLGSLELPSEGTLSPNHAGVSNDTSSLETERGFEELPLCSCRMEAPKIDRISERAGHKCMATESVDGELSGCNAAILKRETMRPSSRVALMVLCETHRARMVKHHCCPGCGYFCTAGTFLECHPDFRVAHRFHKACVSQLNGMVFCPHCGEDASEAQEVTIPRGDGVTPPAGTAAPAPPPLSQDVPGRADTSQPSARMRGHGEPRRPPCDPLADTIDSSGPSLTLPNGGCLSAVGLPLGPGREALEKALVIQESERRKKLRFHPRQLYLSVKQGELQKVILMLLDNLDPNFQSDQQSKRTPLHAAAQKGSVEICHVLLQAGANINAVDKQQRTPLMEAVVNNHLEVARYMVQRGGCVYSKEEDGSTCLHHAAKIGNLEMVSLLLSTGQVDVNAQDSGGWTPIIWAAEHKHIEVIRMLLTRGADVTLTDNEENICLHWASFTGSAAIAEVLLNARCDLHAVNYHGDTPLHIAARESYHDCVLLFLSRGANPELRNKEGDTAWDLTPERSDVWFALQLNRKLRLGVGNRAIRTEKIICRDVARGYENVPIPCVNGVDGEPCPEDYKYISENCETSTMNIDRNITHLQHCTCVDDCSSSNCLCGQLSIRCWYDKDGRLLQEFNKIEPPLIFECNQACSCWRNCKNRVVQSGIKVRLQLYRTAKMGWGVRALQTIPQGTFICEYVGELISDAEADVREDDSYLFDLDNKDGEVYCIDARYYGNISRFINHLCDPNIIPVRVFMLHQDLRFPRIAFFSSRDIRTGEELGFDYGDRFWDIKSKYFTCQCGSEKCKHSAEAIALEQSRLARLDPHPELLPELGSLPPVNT
As to the kind of experiment: Inhibition of human G9a (913 to 1193 residues) assessed as covalent modification by measuring G9a adduct formation at 50 uM incubated for 1 hr by mass spectrometry relative to control. Summed up:
(§1)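 Purified G9a or GLP catalytic domain (5 μM) in 50 mM Tris-HCl pH 7.5, 150 mM NaCl incubated with 50 μM compound or DMSO at room temperature (1 h, or 30 and 60 min in time course); intact mass by ESI LC/MS-TOF; adduct % = adduct/(protein + adduct) × 100.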

Experiment [2] deals with Histone-lysine N-methyltransferase NSD3 (Homo sapiens) (UniProt Q9BZ95). As to the kind of experiment: Inhibition of N-terminal GST tagged NSD3 (1021 to 1322 residues) (unknown origin) expressed in Escherichia coli at 1 uM using 3H-SAM as a substrate relative to control. Summed up:
(§2)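 Contracted 3H-SAM methyl-transfer scintillation proximity assay against a panel of methyltransferases; compound tested at 1 μM in duplicate; inhibition expressed as percent of control enzyme activity.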

Experiment [3] concerns the target Histone-arginine methyltransferase CARM1 (Homo sapiens) (UniProt Q86X55). Description: Inhibition of N-terminal GST-tagged PRMT4 (2 to 608 residues)(unknown origin) expressed in Escherichia coli at 1 uM using 3H-SAM as a substrate relative to control. Summed up: as §2
In experiment [4] the target is Protein arginine N-methyltransferase 7 (Homo sapiens) (UniProt Q9NVM4). As to the kind of experiment: Inhibition of N-terminal His-tagged full-length recombinant human PRMT7 (2 to 692 residues) expressed in baculovirus expression system at 1 uM using 3H-SAM as a substrate relative to control. In a few lines:
as §2

The target in experiment [5] is Protein arginine N-methyltransferase 8 (Homo sapiens) (UniProt Q9NR22). Description: Inhibition of N/C-terminal His-tagged PRMT8 (61 to 394 residues) (unknown origin) expressed in Escherichia coli at 1 uM using 3H-SAM as a substrate relative to control. Summed up: as §2
For experiment [6], the target named is Histone-lysine N-methyltransferase SETD7 (Homo sapiens) (UniProt Q8WTS6). Description: Inhibition of N-terminal and GST-tagged C-terminal His-tagged SET7/9 (2 to 366 residues) (unknown origin) expressed in Escherichia coli at 1 uM using 3H-SAM as a substrate relative to control. Summed up: as §2
The target of experiment [7] is T1, Histone-lysine N-methyltransferase EHMT2 (Homo sapiens). Description: Inhibition of human G9a (913 to 1193 residues) assessed as covalent modification by measuring G9a adduct formation by mass spectrometry. Particulars: time <= 120.0 min, TDE = time-dependent effect. Summed up: as §1
The test system of another experiment is MDA-MB-231. As to the kind of experiment: Cytotoxicity against human MDA-MB-231 cells after 3 days by CCK-8 assay. The format is functional, cell-based. As to conditions: time 3.0 day. In a few lines: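 MDA-MB-231 cells seeded at 1 × 10^4 per well in 96-well plates, exposed to compounds over a range of concentrations for 3 days.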
Background: Tetrazolium dyes change colour on reduction, which living cells bring about.

Histone-arginine methyltransferase CARM1 (Homo sapiens), sequence (Q86X55 whole entry, the tested form may be a part): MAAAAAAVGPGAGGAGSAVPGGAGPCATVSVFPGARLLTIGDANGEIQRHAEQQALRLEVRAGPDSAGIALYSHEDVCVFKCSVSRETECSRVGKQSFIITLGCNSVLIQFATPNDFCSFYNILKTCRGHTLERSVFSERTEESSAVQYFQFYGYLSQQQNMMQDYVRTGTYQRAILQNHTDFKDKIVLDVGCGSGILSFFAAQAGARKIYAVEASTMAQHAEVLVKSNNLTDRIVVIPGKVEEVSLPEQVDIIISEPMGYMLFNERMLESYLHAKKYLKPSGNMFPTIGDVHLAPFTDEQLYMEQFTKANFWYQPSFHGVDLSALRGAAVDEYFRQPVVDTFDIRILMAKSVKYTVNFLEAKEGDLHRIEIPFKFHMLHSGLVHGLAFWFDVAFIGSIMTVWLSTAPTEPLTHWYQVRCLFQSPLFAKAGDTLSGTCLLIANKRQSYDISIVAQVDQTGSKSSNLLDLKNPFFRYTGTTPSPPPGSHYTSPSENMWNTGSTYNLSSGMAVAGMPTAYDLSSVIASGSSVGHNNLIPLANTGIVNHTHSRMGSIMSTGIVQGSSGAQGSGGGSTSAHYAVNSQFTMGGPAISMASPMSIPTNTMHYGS
Protein arginine N-methyltransferase 8 (Homo sapiens), sequence (Q9NR22 2-394 limits assumed): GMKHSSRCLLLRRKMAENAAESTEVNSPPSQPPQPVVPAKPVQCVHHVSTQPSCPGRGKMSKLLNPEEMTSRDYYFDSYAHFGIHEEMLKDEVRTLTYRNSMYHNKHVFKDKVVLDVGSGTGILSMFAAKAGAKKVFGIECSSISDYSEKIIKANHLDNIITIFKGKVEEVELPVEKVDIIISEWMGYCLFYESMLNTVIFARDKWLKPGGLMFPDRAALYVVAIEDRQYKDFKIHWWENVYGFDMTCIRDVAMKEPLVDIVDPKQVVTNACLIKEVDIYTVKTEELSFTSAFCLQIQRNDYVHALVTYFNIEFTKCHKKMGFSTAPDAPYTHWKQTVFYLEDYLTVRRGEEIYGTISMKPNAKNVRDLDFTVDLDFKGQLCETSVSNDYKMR
Histone-lysine N-methyltransferase NSD3 (Homo sapiens), sequence (Q9BZ95 whole entry, the tested form may be a part): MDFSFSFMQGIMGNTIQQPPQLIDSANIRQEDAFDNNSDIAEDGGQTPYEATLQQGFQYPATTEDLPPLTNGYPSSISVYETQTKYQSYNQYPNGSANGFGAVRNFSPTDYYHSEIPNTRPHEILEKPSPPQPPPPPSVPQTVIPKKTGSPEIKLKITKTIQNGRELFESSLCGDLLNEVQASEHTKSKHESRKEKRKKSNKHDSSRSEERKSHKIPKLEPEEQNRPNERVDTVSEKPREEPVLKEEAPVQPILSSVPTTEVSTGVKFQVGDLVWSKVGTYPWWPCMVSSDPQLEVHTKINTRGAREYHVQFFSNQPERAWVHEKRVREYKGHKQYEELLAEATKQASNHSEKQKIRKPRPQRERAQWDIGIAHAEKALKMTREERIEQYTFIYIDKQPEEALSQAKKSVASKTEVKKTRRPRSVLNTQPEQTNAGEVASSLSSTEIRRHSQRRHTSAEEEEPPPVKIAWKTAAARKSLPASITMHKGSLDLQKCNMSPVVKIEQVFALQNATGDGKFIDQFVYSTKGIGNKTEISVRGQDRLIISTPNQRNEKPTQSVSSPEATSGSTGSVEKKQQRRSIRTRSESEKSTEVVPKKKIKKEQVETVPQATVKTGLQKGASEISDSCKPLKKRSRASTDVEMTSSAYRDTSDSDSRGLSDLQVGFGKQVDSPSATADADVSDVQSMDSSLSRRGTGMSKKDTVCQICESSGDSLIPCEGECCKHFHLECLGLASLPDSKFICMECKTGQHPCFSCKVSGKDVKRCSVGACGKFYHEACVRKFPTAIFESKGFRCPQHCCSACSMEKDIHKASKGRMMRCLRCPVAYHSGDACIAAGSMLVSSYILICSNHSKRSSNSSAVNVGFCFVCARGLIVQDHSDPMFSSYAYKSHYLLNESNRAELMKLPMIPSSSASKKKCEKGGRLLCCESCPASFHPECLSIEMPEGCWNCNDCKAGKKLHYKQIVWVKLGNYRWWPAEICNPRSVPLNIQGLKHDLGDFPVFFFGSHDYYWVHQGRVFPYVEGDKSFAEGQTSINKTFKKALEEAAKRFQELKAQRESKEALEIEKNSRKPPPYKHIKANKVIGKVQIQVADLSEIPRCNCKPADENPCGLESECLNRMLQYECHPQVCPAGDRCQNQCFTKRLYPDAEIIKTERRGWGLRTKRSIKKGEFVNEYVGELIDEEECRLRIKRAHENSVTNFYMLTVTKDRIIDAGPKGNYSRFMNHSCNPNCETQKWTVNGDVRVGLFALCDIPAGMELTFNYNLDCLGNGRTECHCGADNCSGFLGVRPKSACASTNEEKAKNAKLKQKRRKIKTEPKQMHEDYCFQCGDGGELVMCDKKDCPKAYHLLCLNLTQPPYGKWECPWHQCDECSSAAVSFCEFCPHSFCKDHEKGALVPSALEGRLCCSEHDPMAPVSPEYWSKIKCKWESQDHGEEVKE
Protein arginine N-methyltransferase 7 (Homo sapiens), sequence (Q9NVM4 whole entry, the tested form may be a part): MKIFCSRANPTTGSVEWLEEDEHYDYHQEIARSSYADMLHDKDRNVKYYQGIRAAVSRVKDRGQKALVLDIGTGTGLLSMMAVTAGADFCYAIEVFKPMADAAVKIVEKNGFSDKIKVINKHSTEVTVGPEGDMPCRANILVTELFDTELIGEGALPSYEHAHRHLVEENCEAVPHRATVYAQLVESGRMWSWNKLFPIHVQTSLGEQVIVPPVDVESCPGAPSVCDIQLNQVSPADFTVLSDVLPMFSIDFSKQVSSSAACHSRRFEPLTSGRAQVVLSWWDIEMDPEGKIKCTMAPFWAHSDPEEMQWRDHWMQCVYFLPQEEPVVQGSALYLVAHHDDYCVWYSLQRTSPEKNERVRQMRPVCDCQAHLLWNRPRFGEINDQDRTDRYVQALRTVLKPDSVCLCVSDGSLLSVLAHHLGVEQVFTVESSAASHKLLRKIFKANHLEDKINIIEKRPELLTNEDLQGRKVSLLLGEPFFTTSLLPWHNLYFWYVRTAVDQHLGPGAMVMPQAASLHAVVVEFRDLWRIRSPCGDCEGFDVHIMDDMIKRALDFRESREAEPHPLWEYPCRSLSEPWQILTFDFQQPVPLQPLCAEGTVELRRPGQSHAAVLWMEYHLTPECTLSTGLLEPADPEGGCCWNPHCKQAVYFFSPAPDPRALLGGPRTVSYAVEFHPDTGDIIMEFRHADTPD
Histone-lysine N-methyltransferase SETD7 (Homo sapiens), sequence (Q8WTS6 whole entry, the tested form may be a part): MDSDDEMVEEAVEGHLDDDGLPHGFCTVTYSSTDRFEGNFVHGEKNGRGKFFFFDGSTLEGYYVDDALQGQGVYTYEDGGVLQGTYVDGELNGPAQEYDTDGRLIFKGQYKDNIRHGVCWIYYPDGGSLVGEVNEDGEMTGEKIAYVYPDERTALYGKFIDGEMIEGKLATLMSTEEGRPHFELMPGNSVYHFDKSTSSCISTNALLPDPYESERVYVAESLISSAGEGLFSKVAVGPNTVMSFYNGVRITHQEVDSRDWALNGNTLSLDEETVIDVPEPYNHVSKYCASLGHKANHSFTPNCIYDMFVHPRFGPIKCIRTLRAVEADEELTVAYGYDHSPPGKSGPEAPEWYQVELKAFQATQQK

As usually defined, the inhibition is the drop in the measured response relative to a control, in per cent. `C=CC(=O)Nc1cc(NC2CCN(C(C)C)CC2)c2cc(OC)c(OCCCN3CCCC3)cc2n1`: the inhibition in experiment [1] is 50%; in experiment [2] it was less than 50%; in experiment [3] it was less than 50%; in experiment [4] it was less than 50%; in experiment [5], less than 50%; in experiment [6], less than 50%. For the same compound, in experiment [7], the inhibition result was “Tde”. For the same compound, the outcome in the experiment with MDA-MB-231 was Active.
